{"source": "ChEMBL document CHEMBL1687770", "about": "“Activity of a trisubstituted pyrrole in inhibiting sporozoite invasion and blocking malaria infection” (2010)", "key": {"Plasmodium berghei [1]": {"system": "Plasmodium berghei", "assay": "Antimalarial activity against Plasmodium berghei NK65 infected in human HepG2 cells assessed as inhibition of transformation of sporozoites into liver stage at 10 uM treated 3 hrs after infection measured 40 hrs after drug washout", "assay_type": "functional, organism-based", "procedure,_shortened": "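Compound at 10 μM was added to HepG2 cultures 3 h after P. berghei NK65 sporozoite addition. Liver stages were detected at 40 h p.i. by MAb 2E6/FITC immunofluorescence and counted. Compared with untreated wells by t test. At least three experiments, in duplicate.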"}, "Plasmodium berghei [2]": {"system": "Plasmodium berghei", "assay": "Antimalarial activity against Plasmodium berghei NK65 infected in human HepG2 cells assessed as inhibition of sporozoite invasion after 1 hr", "assay_type": "functional", "procedure,_shortened": "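HepG2 cells were infected with P. berghei NK65 sporozoites (5 × 10⁴/well) with compound at 0.5, 2 or 10 μM for 1 h at 37°C. Cells were fixed with 4% paraformaldehyde and double-stained to tell intracellular from extracellular sporozoites. Intracellular sporozoites were counted.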"}, "Plasmodium berghei [3]": {"system": "Plasmodium berghei", "assay": "Inhibition of Plasmodium berghei NK65 motility up to 10 uM after 2 hrs", "assay_type": "functional, organism-based", "procedure,_shortened": "(§1)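 Gliding assay. Slides were coated with anti-CSP MAb 3D11 (10 μg/ml). P. berghei NK65 sporozoites (1 × 10⁴/well) were added with compound at 0.5, 2 or 10 μM in DMEM with 3% BSA and incubated 2 h at 37°C. Wells were fixed with paraformaldehyde and blocked. Trails were stained with biotinylated 3D11 and streptavidin-FITC.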"}, "Plasmodium berghei [4]": {"system": "Plasmodium berghei", "assay": "Antimalarial activity against Plasmodium berghei NK65 assessed as reduction of number of complex trails up to 10 uM relative to untreated control", "assay_type": "functional", "parameters": "scale not given: the % may be the effect or the level left", "procedure,_shortened": "as §1"}, "Plasmodium yoelii [5]": {"system": "Plasmodium yoelii", "assay": "Antimalarial activity against Plasmodium yoelii 17XNL infected in Swiss-Webster mouse liver assessed as reduction of parasite burden at 50 mg/kg, ip administered 15 mins before infection measured up to 22 days relative to PBS treated group", "assay_type": "functional", "details": "route intraperitoneal"}, "Plasmodium yoelii [6]": {"system": "Plasmodium yoelii", "assay": "Antimalarial activity against Plasmodium yoelii 17XNL infected in Swiss-Webster mouse liver assessed as reduction liver-stage infection at 50 mg/kg, ip administered 15 mins before infection measured up to 22 days", "assay_type": "functional, organism-based", "parameters": "dose 50 mg/kg", "procedure,_shortened": "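Female Swiss-Webster mice (6–8 weeks, n = 3) received one ip dose of 50 mg/kg in PBS, or PBS alone, before iv infection with P. yoelii 17XNL sporozoites (1 × 10⁴/mouse). The prepatent period was followed by daily Giemsa-stained blood smears.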"}, "Plasmodium yoelii [7]": {"system": "Plasmodium yoelii", "assay": "Antimalarial activity against Plasmodium yoelii 17XNL infected in Swiss-Webster mouse liver assessed as prevention of appearance of blood-stage parasites at 50 mg/kg, ip administered first dose 15 mins before infection and second and third doses given 6 hrs and 12 hrs postinfection measured up to 22 days", "assay_type": "functional, organism-based", "parameters": "dose 50 mg/kg", "procedure,_shortened": "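Female Swiss-Webster mice (6–8 weeks, n = 10) were given 50 mg/kg ip in PBS, or PBS alone. Doses were given 15 min before iv injection of P. yoelii 17XNL sporozoites (5 × 10³/mouse), then at 6 h and 12 h p.i. Blood-stage parasites were checked daily on Giemsa-stained smears for up to 3 weeks.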"}, "Plasmodium berghei [8]": {"system": "Plasmodium berghei", "assay": "Antimalarial activity against PbPKG knockout Plasmodium berghei NK65 infected in human HepG2 cells assessed as reduction of liver stage parasites level treated for 3 hrs measured 40 hrs after drug washout", "assay_type": "functional, organism-based"}, "Plasmodium berghei [9]": {"system": "Plasmodium berghei", "assay": "Antimalarial activity against PbPKG knockout Plasmodium berghei NK65 infected in human HepG2 cells assessed as reduction of liver stage parasites level treated before infection measured 40 hrs after drug washout", "assay_type": "functional, organism-based"}, "Plasmodium berghei [10]": {"system": "Plasmodium berghei", "assay": "Antimalarial activity against Plasmodium berghei NK65 infected in human HepG2 cells assessed as reduction of liver stage parasites level treated for 12 hrs measured 40 hrs after drug washout", "assay_type": "functional, organism-based", "procedure,_shortened": "(§2)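 P. berghei NK65 sporozoites from mosquito salivary glands (5 × 10⁴/well) added to HepG2 cells seeded the day before in DMEM/10% FCS, with compound at 0.5, 2 or 10 μM. At 12 h p.i. the medium was replaced with compound-free medium. Liver stages at 40 h p.i. were stained with MAb 2E6 and FITC anti-mouse IgG and counted by fluorescence microscopy. At least three experiments, each in duplicate.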"}, "Plasmodium berghei [11]": {"system": "Plasmodium berghei", "assay": "Antimalarial activity against Plasmodium berghei NK65 infected in human HepG2 cells assessed as inhibition of transformation of sporozoites into liver stage at 10 uM treated for 3 hrs measured 40 hrs after drug washout", "assay_type": "functional, organism-based", "procedure,_shortened": "(§3)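 HepG2 cells were infected with P. berghei NK65 sporozoites (5 × 10⁴/well) in the presence of compound. The compound-containing medium was removed 3 h after infection. Liver stages at 40 h p.i. were immunostained with MAb 2E6 and FITC secondary, then counted by fluorescence microscopy. At least three experiments, in duplicate.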"}, "Plasmodium berghei [12]": {"system": "Plasmodium berghei", "assay": "Antimalarial activity against Plasmodium berghei NK65 infected in human HepG2 cells assessed as reduction of liver stage parasites level at 2 uM treated for 12 hrs measured 40 hrs after drug washout", "assay_type": "functional, organism-based", "procedure,_shortened": "as §2"}, "Plasmodium berghei [13]": {"system": "Plasmodium berghei", "assay": "Antimalarial activity against Plasmodium berghei NK65 infected in human HepG2 cells assessed as reduction of liver stage parasites level at 2 uM treated for 3 hrs measured 40 hrs after drug washout", "assay_type": "functional, organism-based", "procedure,_shortened": "as §3"}, "Plasmodium yoelii [14]": {"system": "Plasmodium yoelii", "assay": "Antimalarial activity against Plasmodium yoelii infected in Swiss-Webster mouse liver assessed as reduction of parasite burden at 50 mg/kg, ip administered 15 mins before infection measured up to 22 days relative to PBS treated group", "details": "route intraperitoneal"}, "Plasmodium berghei [15]": {"system": "Plasmodium berghei", "assay": "Antimalarial activity against Plasmodium berghei ANKA infected through mosquito bite in C57BL/6 mouse liver assessed as increase of average prepatent period at 50 mg/kg, ip administered first dose 15 mins before infection and second and third doses given 6 hrs and 12 hrs postinfection measured up to 22 days (reference value: 2.66 +/- 0.57 days)", "details": "route intraperitoneal"}}, "note": "The source made the active and inactive calls. The calls are words filed in the database; no cut-off is given here."}
{"smiles": "CN1CCC(c2cc(-c3ccncc3)c(-c3ccc(F)cc3)[nH]2)CC1", "values": [{"measurement": "inhibition", "setting": "Plasmodium berghei [1]", "result": "inactive"}, {"measurement": "INH", "setting": "Plasmodium berghei [2]", "result": ">1", "unit": "µM"}, {"measurement": "inhibition", "setting": "Plasmodium berghei [3]", "result": "inactive"}, {"measurement": "Activity", "setting": "Plasmodium berghei [4]", "result": 50, "unit": "%"}, {"measurement": "fold change (FC)", "setting": "Plasmodium yoelii [5]", "result": ">1000"}, {"measurement": "Activity", "setting": "Plasmodium yoelii [6]", "result": "Active"}, {"measurement": "Activity", "setting": "Plasmodium yoelii [7]", "result": "Active"}, {"measurement": "Activity", "setting": "Plasmodium berghei [8]", "result": "Active"}, {"measurement": "Activity", "setting": "Plasmodium berghei [9]", "result": "inactive"}, {"measurement": "Activity", "setting": "Plasmodium berghei [10]", "result": "Dose dependent effect"}, {"measurement": "inhibition", "setting": "Plasmodium berghei [11]", "result": "Active"}, {"measurement": "Activity", "setting": "Plasmodium berghei [12]", "result": "Active"}, {"measurement": "Activity", "setting": "Plasmodium berghei [13]", "result": "Active"}, {"measurement": "fold change (FC)", "setting": "Plasmodium yoelii [14]", "result": ">1000"}, {"measurement": "Time", "setting": "Plasmodium berghei [15]", "result": 5.33, "unit": "days"}]}
